Columns and labels:
Mus musculus [1] = assay: Toxicity in double APP/PS1 transgenic Alzheimer's disease mouse model assessed as carcinogenicity in kidneys at 30 mg/kg/day, po for 80 days; type: organism-based; details: in vivo, 1920 h
Summary of the method: (§1)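 APP/PS1 double-transgenic mice, six months old, dosed by intragastric infusion at 30 mg/kg/day in 0.5% CMC-Na for 80 consecutive days (n = 10). Vehicle mice and wild-type C57BL/6 mice received blank 0.5% CMC-Na. Body weight tracked daily; diarrhoea, emesis-like behaviour and mortality monitored. At sacrifice, brain, subcutaneous layer, stomach, intestines, heart, lung, liver, spleen, kidneys and other organs examined for expansion or carcinogenicity.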

Mus musculus [2] = assay: Induction of cell proliferation in C57BL/6 mouse hippocampal neurons in CA2 region assessed as BrdU-incorporation at 30 mg/kg, po administered via gavage for 7 days by immunohistochemical analysis (reference value: 2.4%); type: functional
Summary of the method: (§2)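 C57BL/6 mice, 12 weeks old, n = 6, individually housed beforehand without wheels. Compound gavaged 30 mg/kg/day for 7 days with daily IP BrdU 50 mg/kg; BrdU+ cells counted by immunohistochemistry per hippocampal volume; two-way ANOVA.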

Mus musculus [3] = assay: Induction of cell proliferation in C57BL/6 mouse hippocampal neurons in CA3 region assessed as BrdU-incorporation at 0.5 uL/hr, icv for 7 days by immunohistochemical analysis (reference value: 1.4%); type: functional
Mus musculus [4] = assay: Toxicity in C57BL/6 mouse assessed as effect on food intake at 677 to 2000 mg/kg, ig measured continuously during first 4 hrs, intermittently for following 24 hrs and occasionally thereafter for 14 consecutive days; type: organism-based; details: in vivo, po
Mus musculus [5] = assay: Toxicity in double APP/PS1 transgenic Alzheimer's disease mouse model assessed as carcinogenicity in liver at 30 mg/kg/day, po for 80 days; type: organism-based; details: in vivo, 1920 h; summary of the method: as §1
[6] = Metabolic stability in Sprague-Dawley rat liver microsomes assessed as metabolic rate constant at 100 uM up to 180 mins by HPLC-UV analysis; details: 3 h
Mus musculus [7] = assay: Toxicity in C57BL/6 mouse assessed as abnormal behavior at 677 to 2000 mg/kg, ig measured continuously during first 4 hrs, intermittently for following 24 hrs and occasionally thereafter for 14 consecutive days; type: organism-based; details: in vivo, po
Summary of the method: (§3)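 Adult C57BL/6 mice, 12 weeks old, given single intragastric doses of 0, 677, 1333 or 2000 mg/kg (n = 6 per dose, 3 male and 3 female). Abnormal behaviour and deaths observed continuously for the first 4 h, intermittently over the next 24 h, then occasionally for 14 days to catch delayed effects.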

Mus musculus [8] = assay: Toxicity in double APP/PS1 transgenic Alzheimer's disease mouse model assessed as diarrhea at 30 mg/kg/day, po for 80 days; type: organism-based; details: in vivo, 1920 h; summary of the method: as §1
Mus musculus [9] = assay: Toxicity in C57BL/6 mouse assessed as macroscopic abnormalities of kidney at 677 to 2000 mg/kg, ig after 14 consecutive days; type: organism-based; details: in vivo, po
Mus musculus [10] = assay: Induction of cell proliferation in C57BL/6 mouse hippocampal neurons in CA2 region assessed as BrdU-incorporation at 0.5 uL/hr, icv for 7 days by immunohistochemical analysis (reference value: 2.4%); type: functional
[11] = Half life in Sprague-Dawley rat liver microsomes at 100 uM up to 180 mins by HPLC-UV analysis; details: liver microsomes
Mus musculus [12] = assay: Toxicity in double APP/PS1 transgenic Alzheimer's disease mouse model assessed as swimming speed at 30 mg/kg/day, po for 80 days by Morris water maze test (reference value: 17.8 +/- 2.5 cm/sec); type: organism-based; details: in vivo, 1920 h
Mus musculus [13] = assay: Toxicity in C57BL/6 mouse assessed as histological abnormalities of heart at 2000 mg/kg, ig after 14 consecutive days by hematoxylin/eosin dye-based microscopic analysis; type: organism-based; details: in vivo, po
Summary of the method: (§4)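 Adult C57BL/6 mice, 12 weeks old, single intragastric doses of 0, 677, 1333 or 2000 mg/kg (n = 6 per dose, 3 male/3 female); behaviour and mortality observed over 14 days; liver, heart, lung and brain examined by HE staining at 2000 mg/kg.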

Mus musculus [14] = assay: Toxicity in double APP/PS1 transgenic Alzheimer's disease mouse model assessed as carcinogenicity in heart at 30 mg/kg/day, po for 80 days; type: organism-based; details: in vivo, 1920 h; summary of the method: as §1
Mus musculus [15] = assay: Toxicity in C57BL/6 mouse assessed as macroscopic abnormalities of heart at 677 to 2000 mg/kg, ig after 14 consecutive days; type: organism-based; details: in vivo, po
Mus musculus [16] = assay: Toxicity in double APP/PS1 transgenic Alzheimer's disease mouse model assessed as carcinogenicity in lung at 30 mg/kg/day, po for 80 days; type: organism-based; details: in vivo, 1920 h; summary of the method: as §1
Mus musculus [17] = assay: Toxicity in C57BL/6 mouse assessed as mortality at 677 to 2000 mg/kg, ig measured continuously during first 4 hrs, intermittently for following 24 hrs and occasionally thereafter for 14 consecutive days; type: organism-based; details: in vivo, po; summary of the method: as §3
Mus musculus [18] = assay: Induction of cell proliferation in C57BL/6 mouse hippocampal neurons in CA3 region assessed as BrdU-incorporation at 30 mg/kg, po administered via gavage for 7 days by immunohistochemical analysis (reference value: 1.5%); type: functional; summary of the method: as §2
Mus musculus [19] = assay: Toxicity in C57BL/6 mouse assessed as histological abnormalities of brain at 2000 mg/kg, ig after 14 consecutive days by hematoxylin/eosin dye-based microscopic analysis; type: organism-based; details: in vivo, po, 336 h; summary of the method: as §4
Mus musculus [20] = assay: Toxicity in C57BL/6 mouse assessed as macroscopic abnormalities of liver at 677 to 2000 mg/kg, ig after 14 consecutive days; type: organism-based; details: in vivo, po
Mus musculus [21] = assay: Toxicity in double APP/PS1 transgenic Alzheimer's disease mouse model assessed as brain expansion at 30 mg/kg/day, po for 80 days; type: organism-based; details: in vivo, 1920 h; summary of the method: as §1
Mus musculus [22] = assay: Toxicity in double APP/PS1 transgenic Alzheimer's disease mouse model assessed as carcinogenicity in stomach at 30 mg/kg/day, po for 80 days; type: organism-based; details: in vivo, 1920 h; summary of the method: as §1
Mus musculus [23] = assay: Cognition enhancement activity in double APP/PS1 transgenic Alzheimer's disease mouse model assessed as swimming path length in correct quadrant at 30 mg/kg/day, po for 80 days by Morris water maze test (reference value: 295.3 +/- 46.9 cm); type: functional
Summary of the method: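 APP/PS1 mice, six months old, gavaged 30 mg/kg/day in 0.5% CMC-Na for 80 days. Probe trial was a single 90 s free swim with the platform absent; effective region is twice the platform diameter. n = 10, mean ± SD, two-way ANOVA.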

Mus musculus [24] = assay: Toxicity in C57BL/6 mouse assessed as histological abnormalities of lung at 2000 mg/kg, ig after 14 consecutive days by hematoxylin/eosin dye-based microscopic analysis; type: organism-based; details: in vivo, po, 336 h; summary of the method: as §4
Mus musculus [25] = assay: Toxicity in C57BL/6 mouse assessed as histological abnormalities of liver at 2000 mg/kg, ig after 14 consecutive days by hematoxylin/eosin dye-based microscopic analysis; type: organism-based; details: in vivo, po, 336 h; summary of the method: as §4
Mus musculus [26] = assay: Toxicity in C57BL/6 mouse assessed as macroscopic abnormalities of intestine at 677 to 2000 mg/kg, ig after 14 consecutive days; type: organism-based; details: in vivo, po
Mus musculus [27] = assay: Toxicity in double APP/PS1 transgenic Alzheimer's disease mouse model assessed as carcinogenicity in spleen at 30 mg/kg/day, po for 80 days; type: organism-based; details: in vivo, 1920 h; summary of the method: as §1
Mus musculus [28] = assay: Toxicity in double APP/PS1 transgenic Alzheimer's disease mouse model assessed as effect on body weight at 30 mg/kg/day, po for 80 days; type: organism-based; details: in vivo, 1920 h; summary of the method: as §1

Q: Which Activity (Mus musculus [1]) does the source give for Cl.Oc1ccc2[nH]c(-c3ccc4c(Cl)cc(Cl)c(O)c4n3)cc2c1 here?
A: Non-Toxic

Q: What about the Activity (Mus musculus [2]) of the same molecule?
A: 24.3%

Q: What about the Activity (Mus musculus [3]) of the same molecule?
A: 36.5%

Q: And the Activity (Mus musculus [4])?
A: Non-Toxic

Q: And the Activity (Mus musculus [5])?
A: Non-Toxic

Q: And the K [6]?
A: 0.00593 min⁻¹

Q: And the Activity (Mus musculus [7])?
A: Non-Toxic

Q: What about the Activity (Mus musculus [8]) of the same molecule?
A: Non-Toxic

Q: What about the Activity (Mus musculus [9]) of the same molecule?
A: Non-Toxic

Q: And the Activity (Mus musculus [10])?
A: 39.6%

Q: And the half-life at 3 h, 100 µM [11]?
A: 1.95 h

Q: What about the Activity (Mus musculus [12]) of the same molecule?
A: 18.9 cm/s

Q: What about the Activity (Mus musculus [13]) of the same molecule?
A: Non-Toxic

Q: And the Activity (Mus musculus [14])?
A: Non-Toxic

Q: And the Activity (Mus musculus [15])?
A: Non-Toxic

Q: And the Activity (Mus musculus [16])?
A: Non-Toxic

Q: And the Activity (Mus musculus [17])?
A: Non-Toxic

Q: And the Activity (Mus musculus [18])?
A: 23.9%

Q: What about the Activity (Mus musculus [19]) of the same molecule?
A: Non-Toxic

Q: And the Activity (Mus musculus [20])?
A: Non-Toxic

Q: What about the Activity (Mus musculus [21]) of the same molecule?
A: Non-Toxic

Q: And the Activity (Mus musculus [22])?
A: Non-Toxic

Q: What about the Activity (Mus musculus [23]) of the same molecule?
A: 533.3 cm

Q: And the Activity (Mus musculus [24])?
A: Non-Toxic

Q: What about the Activity (Mus musculus [25]) of the same molecule?
A: Non-Toxic

Q: What about the Activity (Mus musculus [26]) of the same molecule?
A: Non-Toxic

Q: What about the Activity (Mus musculus [27]) of the same molecule?
A: Non-Toxic

Q: What about the Activity (Mus musculus [28]) of the same molecule?
A: Non-Toxic

Q: What does the source list for Cl.Oc1c(Cl)cc(Cl)c2ccc(-c3cc4cc5c(cc4[nH]3)OCO5)nc12?
A: Activity (Mus musculus [1]): Non-Toxic; Activity (Mus musculus [2]): 16.3%; Activity (Mus musculus [3]): 37.6%; Activity (Mus musculus [4]): Non-Toxic; Activity (Mus musculus [5]): Non-Toxic; K [6]: 0.00178 min⁻¹; Activity (Mus musculus [7]): Non-Toxic; Activity (Mus musculus [8]): Non-Toxic; Activity (Mus musculus [9]): Non-Toxic; Activity (Mus musculus [10]): 38%; half-life at 3 h, 100 µM [11]: 6.49 h; Activity (Mus musculus [12]): 19 cm/s; Activity (Mus musculus [13]): Non-Toxic; Activity (Mus musculus [14]): Non-Toxic; Activity (Mus musculus [15]): Non-Toxic; Activity (Mus musculus [16]): Non-Toxic; Activity (Mus musculus [17]): Non-Toxic; Activity (Mus musculus [18]): 17.1%; Activity (Mus musculus [19]): Non-Toxic; Activity (Mus musculus [20]): Non-Toxic; Activity (Mus musculus [21]): Non-Toxic; Activity (Mus musculus [22]): Non-Toxic; Activity (Mus musculus [23]): 473.5 cm; Activity (Mus musculus [24]): Non-Toxic; Activity (Mus musculus [25]): Non-Toxic; Activity (Mus musculus [26]): Non-Toxic; Activity (Mus musculus [27]): Non-Toxic; Activity (Mus musculus [28]): Non-Toxic
